10 molecules from ChEMBL document CHEMBL2331219, “Synthesis and anti-Candida activity of novel 2-hydrazino-1,3-thiazole derivatives” (Bioorg Med Chem Lett, 2013) can be followed below.

≈ marks a conversion by molar mass, not a printed value.

Data set [1] has as its system Candida albicans. Kind of data set: Antifungal activity against azole-resistant Candida albicans clinical isolate 7.O.A assessed as growth inhibition after 24 to 48 hrs by CLSI microbroth dilution method. Format: functional. The gist of the method: (§1)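 Microbroth dilution per CLSI M27-A3. Isolates subcultured for purity, incubated at 35 °C; five colonies >1 mm suspended in saline, adjusted to 0.5 × 10³ to 2.5 × 10³ in RPMI 1640 buffered to pH 7.0 with 0.165 M MOPS. Compounds diluted in RPMI to final […]. Read visually after 24 h and 48 h at 35 °C; MIC judged by turbidity against drug-free growth control.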
(Dilution methods test growth across graded concentrations, often in twofold steps.)

Data set [2] has as its system Nakaseomyces glabratus. Kind of data set: Antifungal activity against voriconazole-resistant Candida glabrata clinical isolate 730 assessed as growth inhibition after 24 to 48 hrs by CLSI microbroth dilution method. Format: functional. Put shortly:
as §1

The test system of data set [3] is Nakaseomyces glabratus. Kind of data set: Antifungal activity against voriconazole-resistant Candida glabrata clinical isolate 724 assessed as growth inhibition after 24 to 48 hrs by CLSI microbroth dilution method. Format: functional. Put shortly:
as §1

Data set [4] has as its system Candida parapsilosis. Put plainly: Antifungal activity against anidulafungin-resistant Candida parapsilosis isolate 22019 assessed as growth inhibition after 24 to 48 hrs by CLSI microbroth dilution method. The conditions noted are these: Lodderomyces parapsilosis. Format: functional. Put shortly: as §1
The subject of data set [5] is Nakaseomyces glabratus. Kind of data set: Antifungal activity against fluconazole-resistant Candida glabrata isolate 6258 assessed as growth inhibition after 24 to 48 hrs by CLSI microbroth dilution method. Format: functional. Put shortly:
as §1

The subject of data set [6] is Candida albicans. Kind of data set: Antifungal activity against caspofungin-resistant Candida albicans assessed as growth inhibition after 24 to 48 hrs by CLSI microbroth dilution method.
Data set [7] concerns Candida albicans. Put plainly: Antifungal activity against fluconazole-resistant Candida albicans clinical isolate 5.O.A assessed as growth inhibition after 24 to 48 hrs by CLSI microbroth dilution method. Format: functional. Put shortly:
as §1

In data set [8] the test system is Candida parapsilosis. Kind of data set: Antifungal activity against anidulafungin-resistant Candida parapsilosis ANF8 assessed as growth inhibition after 24 to 48 hrs by CLSI microbroth dilution method. Format: functional. The conditions noted are these: Lodderomyces parapsilosis. The gist of the method:
as §1

Data set [9] is described as follows: Cytotoxicity against mouse NIH/3T3 cells assessed as cell viability at 62.5 ug/mL after 24 hrs by MTT assay relative to control. Format: cell-based, NIH3T3. The note with it: read-out: Activity. The gist of the method: (§2)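 NIH/3T3 fibroblasts kept in DMEM with 10% fetal calf serum, penicillin/streptomycin, 37 °C, 5% CO2. Cells seeded at 2 × 10⁴ cells/mL, grown 24 h, then given compound (DMSO stock diluted in medium, final DMSO <0.1%) for 24 h. MTT at 0.5 mg/mL final added for 4 h, formazan dissolved in DMSO, absorbance read at 540 nm. Triplicate wells, mean ± SD, assay run twice.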
On the technique in general: Tetrazolium dyes change colour on reduction, which living cells bring about.

The nature of data set [10]: Cytotoxicity against mouse NIH/3T3 cells assessed as cell viability at 1 ug/mL after 24 hrs by MTT assay relative to control. Format: cell-based, NIH3T3. The conditions noted are these: read-out: Activity. The gist of the method:
as §2

A short description of data set [11]: Cytotoxicity against mouse NIH/3T3 cells assessed as cell viability at 0.5 ug/mL after 24 hrs by MTT assay relative to control. Format: cell-based, NIH3T3. The note with it: read-out: Activity. The gist of the method:
as §2

Data set [12] can be described thus: Cytotoxicity against mouse NIH/3T3 cells assessed as cell viability at 31.3 ug/mL after 24 hrs by MTT assay relative to control. The note with it: read-out: Activity. Format: cell-based, NIH3T3. The gist of the method:
as §2

Usually MIC stands for the least concentration at which growth counts as inhibited. Consider `COc1ccc(O)c(-c2csc(N/N=C/c3cnc[nH]3)n2)c1`, for which the MIC in the data set with Candida albicans [1], with Nakaseomyces glabratus [2], in the data set on Nakaseomyces glabratus [3], in the data set on Candida parapsilosis [4], with Nakaseomyces glabratus [5] and in the data set on Candida albicans [6] was > 16 µg/mL each time. The MIC in the data set with Candida albicans [7] and with Candida parapsilosis [8] was > 16 µg/mL each time.
As to `COc1ccc(O)c(-c2csc(N/N=C/c3c(-c4ccccc4)nc4scc(C)n34)n2)c1`, the MIC in the data set on Candida albicans [1] is > 16 µg/mL; in the data set with Nakaseomyces glabratus [2], 2 µg/mL (≈ 4.33 µM); in the data set on Nakaseomyces glabratus [3], > 16 µg/mL; with Candida parapsilosis [4], > 16 µg/mL; in the data set with Nakaseomyces glabratus [5], > 16 µg/mL; in the data set with Candida albicans [6], > 16 µg/mL. Besides, the MIC in the data set on Candida albicans [7] is > 16 µg/mL; with Candida parapsilosis [8], 4 µg/mL (≈ 8.67 µM). Also, the viability at 24 h, 62.5 ug/mL in [9] worked out at 59.5%. In [10], the viability at 24 h, 1 ug/mL is 90%. For the same molecule, the viability at 24 h, 0.5 ug/mL in [11] turned out to be 94.6%. Moreover, the viability at 24 h, 31.3 ug/mL in data set [12] was 64.1%.
For `C/C(=N\Nc1nc([C@H](C)NC(=O)OCc2ccccc2)cs1)c1ccc2c(c1)CCC2`, the MIC in the data set on Candida albicans [1], with Nakaseomyces glabratus [2], in the data set on Nakaseomyces glabratus [3], in the data set with Candida parapsilosis [4], in the data set on Nakaseomyces glabratus [5] and in the data set on Candida albicans [6] was > 16 µg/mL throughout. Moreover, the MIC in the data set on Candida albicans [7] and in the data set on Candida parapsilosis [8] was > 16 µg/mL each time.
Consider `C/C(=N\Nc1nc([C@H](Cc2ccccc2)NC(=O)OCc2ccccc2)cs1)c1ccc2c(c1)CCC2`, for which the MIC in the data set on Candida albicans [1], in the data set on Nakaseomyces glabratus [2], in the data set with Nakaseomyces glabratus [3], in the data set with Candida parapsilosis [4], in the data set with Nakaseomyces glabratus [5] and in the data set with Candida albicans [6] was > 16 µg/mL each time. The MIC in the data set on Candida albicans [7] and in the data set with Candida parapsilosis [8] was > 16 µg/mL in each case.
With `C/C(=N\Nc1nc([C@H](Cc2c[nH]c3ccccc23)NC(=O)OCc2ccccc2)cs1)c1ccc2c(c1)CCC2`, the MIC was > 16 µg/mL in the data set with Candida albicans [1]; 8 µg/mL (≈ 14.6 µM) with Nakaseomyces glabratus [2]; > 16 µg/mL in the data set with Nakaseomyces glabratus [3]; 8 µg/mL (≈ 14.6 µM) with Candida parapsilosis [4]; > 16 µg/mL with Nakaseomyces glabratus [5]; > 16 µg/mL in the data set on Candida albicans [6]. In addition, the minimal inhibitory concentration (MIC) in the data set with Candida albicans [7] and in the data set with Candida parapsilosis [8] was > 16 µg/mL each time.
Consider `C[C@@H]1[C@H](O)[C@@H](C)/C=C/C=C/C=C/C=C/C=C/C=C/C=C/[C@H](O[C@@H]2O[C@H](C)[C@@H](O)[C@H](N)[C@@H]2O)C[C@@H]2O[C@](O)(C[C@@H](O)C[C@@H](O)[C@H](O)CC[C@@H](O)C[C@@H](O)CC(=O)O[C@H]1C)C[C@H](O)[C@H]2C(=O)O` [AMPHOTERICIN B], for which the MIC amounted to 0.5 µg/mL (≈ 0.541 µM) in the data set on Candida albicans [1]; 1 µg/mL (≈ 1.08 µM) in the data set with Nakaseomyces glabratus [2]; 0.5 µg/mL (≈ 0.541 µM) with Nakaseomyces glabratus [3]; 1 µg/mL (≈ 1.08 µM) with Candida parapsilosis [4]; 1 µg/mL (≈ 1.08 µM) in the data set on Nakaseomyces glabratus [5]; 0.5 µg/mL (≈ 0.541 µM) in the data set on Candida albicans [6]. Besides, the MIC in the data set with Candida albicans [7] and in the data set with Candida parapsilosis [8] was 0.5 µg/mL (≈ 0.541 µM) each time.
Regarding `CC[C@H](C)C[C@H](C)CCCCCCCCC(=O)N[C@H]1C[C@@H](O)[C@@H](NCCN)NC(=O)[C@@H]2[C@@H](O)CCN2C(=O)[C@H]([C@H](O)CCN)NC(=O)[C@H]([C@H](O)[C@@H](O)c2ccc(O)cc2)NC(=O)[C@@H]2C[C@@H](O)CN2C(=O)[C@H]([C@@H](C)O)NC1=O` [CASPOFUNGIN], the MIC came to 0.25 µg/mL (≈ 0.229 µM) with Candida albicans [1]; 2 µg/mL (≈ 1.83 µM) in the data set with Nakaseomyces glabratus [2]; 0.5 µg/mL (≈ 0.457 µM) in the data set with Nakaseomyces glabratus [3]; 0.5 µg/mL (≈ 0.457 µM) in the data set with Candida parapsilosis [4]; 2 µg/mL (≈ 1.83 µM) in the data set on Nakaseomyces glabratus [5]; 0.5 µg/mL (≈ 0.457 µM) in the data set on Candida albicans [6]. Also, the MIC in the data set with Candida albicans [7] is 0.5 µg/mL (≈ 0.457 µM); in the data set with Candida parapsilosis [8] it was 8 µg/mL (≈ 7.32 µM).
Regarding `OC(Cn1cncn1)(Cn1cncn1)c1ccc(F)cc1F` [FLUCONAZOLE], the MIC with Candida albicans [1] is > 64 µg/mL; in the data set on Nakaseomyces glabratus [2] it was 64 µg/mL (≈ 209 µM); in the data set on Nakaseomyces glabratus [3], 64 µg/mL (≈ 209 µM); in the data set with Candida parapsilosis [4], 64 µg/mL (≈ 209 µM); with Nakaseomyces glabratus [5], 16 µg/mL (≈ 52.2 µM); in the data set on Candida albicans [6], 0.125 µg/mL (≈ 0.408 µM). For the same molecule, the MIC came out at 32 µg/mL (≈ 104 µM) in the data set on Candida albicans [7] and 1 µg/mL (≈ 3.27 µM) with Candida parapsilosis [8].
For `CCC(C)n1ncn(-c2ccc(N3CCN(c4ccc(OCC5COC(Cn6cncn6)(c6ccc(Cl)cc6Cl)O5)cc4)CC3)cc2)c1=O` (centres undefined) [ITRACONAZOLE], the MIC in the data set on Candida albicans [1] is > 16 µg/mL; with Nakaseomyces glabratus [2], 1 µg/mL (≈ 1.42 µM); with Nakaseomyces glabratus [3], 2 µg/mL (≈ 2.83 µM); with Candida parapsilosis [4] it was 0.5 µg/mL (≈ 0.709 µM); in the data set on Nakaseomyces glabratus [5], 0.5 µg/mL (≈ 0.709 µM); with Candida albicans [6], 0.03 µg/mL (≈ 0.0425 µM). In addition, the MIC in the data set with Candida albicans [7] amounted to 0.5 µg/mL (≈ 0.709 µM); in the data set on Candida parapsilosis [8] it was 0.03 µg/mL (≈ 0.0425 µM).
For the molecule `C[C@@H](c1ncncc1F)[C@](O)(Cn1cncn1)c1ccc(F)cc1F` [VORICONAZOLE], the MIC with Candida albicans [1] was > 16 µg/mL; in the data set with Nakaseomyces glabratus [2], 16 µg/mL (≈ 45.8 µM); in the data set with Nakaseomyces glabratus [3] it was 8 µg/mL (≈ 22.9 µM); in the data set with Candida parapsilosis [4], 0.25 µg/mL (≈ 0.716 µM); in the data set with Nakaseomyces glabratus [5], 2 µg/mL (≈ 5.73 µM); in the data set with Candida albicans [6] it was 0.25 µg/mL (≈ 0.716 µM). Also, the MIC in the data set with Candida albicans [7] was 0.25 µg/mL (≈ 0.716 µM); with Candida parapsilosis [8] it was 0.06 µg/mL (≈ 0.172 µM).
